Compound activity from PubChem BioAssay.
Only some compounds are listed: those with a hit (about 3% of all), similar ones and a draw of the others.
Rad51 HR inh: blocks human Rad51 in homologous recombination; inhibition, % at 10 µM; hRad51 DNA strand exchange, fluorescence dequenching; AID 1385; 0.085% of 200,000 active;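 active = inhibition above 40% at the single screening dose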;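 note: 0% = DMSO control wells and 100% = blanks with heterologous ssDNA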
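System: hRad51 filaments on single-stranded DNA; reagent: Fluorescein- and BHQ1-tagged 47-mer duplex; compound dosing: one concentration, 10 µM final; timing: filaments 15 min 37 °C, then compound 30 min; measured by: fluorescein emission 520 nm, excitation 485 nm; benchmarks: per-plate controls and blanks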
PKD1 inh: PKD1 (human) kinase inhibition | Q15139 | PKD1 kinase fluorescence polarization assay | inhibition, % (test concentration not listed) | 0.056% of 200,000 active | AID 797; in the data active = inhibition above about 50%
ROMK mod: human ROMK K+ channel modulation, primary screen; AID 1918; Tet-inducible ROMK, thallium flux fluorescence; actives lie on both sides; 2% of 130,000 active; P48048; B-score at 10 µM;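 active = signal ratio slope over the read window, or its plate-corrected B-score, at least 3 SD from the plate mean, either direction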;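 note: B-score of the F/F0 ratio slope over 7 to 12 s after thallium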
Cl transport mod: modulates chloride dependent transport by human KCC2; Q9H2X9; KCC2 cells, thallium flux FluoZin-2 fluorescence; B-score of Tl+ flux slope (higher = more flux/activation; lower = inhibition) at 10 µM; 2.2% of 190,000 active;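 active = thallium flux slope and its plate-corrected score both differing from the plate sample mean at a set confidence after two filtering rounds, in either direction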;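 note: slope of fluorescence scaled to starting intensity during 10 to 20 s after thallium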
Target sequence (Q9H2X9 whole entry, looked up): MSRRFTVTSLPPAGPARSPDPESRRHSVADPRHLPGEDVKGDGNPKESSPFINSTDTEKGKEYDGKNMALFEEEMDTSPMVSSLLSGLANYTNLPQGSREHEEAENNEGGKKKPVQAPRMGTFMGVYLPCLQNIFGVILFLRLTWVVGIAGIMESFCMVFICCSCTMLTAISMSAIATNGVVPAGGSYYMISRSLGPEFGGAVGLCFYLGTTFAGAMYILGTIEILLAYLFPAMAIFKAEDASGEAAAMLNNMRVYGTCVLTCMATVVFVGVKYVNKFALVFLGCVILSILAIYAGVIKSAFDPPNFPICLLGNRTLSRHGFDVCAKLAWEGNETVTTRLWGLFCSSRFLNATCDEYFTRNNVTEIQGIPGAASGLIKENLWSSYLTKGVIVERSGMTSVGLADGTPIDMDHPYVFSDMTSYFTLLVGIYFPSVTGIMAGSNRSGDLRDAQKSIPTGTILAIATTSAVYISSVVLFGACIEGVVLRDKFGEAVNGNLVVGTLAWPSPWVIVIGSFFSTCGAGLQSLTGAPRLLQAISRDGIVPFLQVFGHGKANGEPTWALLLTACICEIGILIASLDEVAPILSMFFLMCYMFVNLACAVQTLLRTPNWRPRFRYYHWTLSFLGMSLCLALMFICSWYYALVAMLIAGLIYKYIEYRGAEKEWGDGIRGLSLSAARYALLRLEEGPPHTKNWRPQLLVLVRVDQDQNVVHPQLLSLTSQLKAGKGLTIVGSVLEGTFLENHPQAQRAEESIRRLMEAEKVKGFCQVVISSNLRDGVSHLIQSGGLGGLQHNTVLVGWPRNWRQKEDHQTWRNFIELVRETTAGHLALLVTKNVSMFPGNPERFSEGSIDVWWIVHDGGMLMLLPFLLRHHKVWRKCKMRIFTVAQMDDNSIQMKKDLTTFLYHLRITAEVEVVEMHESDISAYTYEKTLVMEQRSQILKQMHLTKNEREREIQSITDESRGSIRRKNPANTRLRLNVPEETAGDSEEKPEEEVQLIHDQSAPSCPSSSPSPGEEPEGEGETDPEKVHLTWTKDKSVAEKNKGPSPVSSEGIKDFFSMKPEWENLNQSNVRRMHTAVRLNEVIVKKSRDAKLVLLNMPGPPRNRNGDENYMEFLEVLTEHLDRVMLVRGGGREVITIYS
KCC2 secondary: confirmation of human KCC2 transport modulators. shares compounds with Cl transport mod. HEK293-KCC2, thallium flux, FluoZin2 fluorescence; hits give high values. normalised thallium flux (F/F0 slope) at 10 µM. 15% of 3,700 active;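 active = thallium flux slope above the same plate's solvent-only control mean plus 3 SD; inconclusive = the two replicate wells disagree; inactive = no significant difference from solvent-only control wells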
KCC2 bumet counter: bumetanide-insensitive thallium flux in KCC2 cells with ouabain, counter-screen; shares compounds with Cl transport mod; HEK293-KCC2 + bumetanide/ouabain, thallium flux FluoZin2; hits give high values; normalized thallium flux at 10 µM; 49% of 3,700 active;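 active = thallium entry rate above the same plate's blocked-transporter control wells by more than 3 SD; inconclusive = the two repeat wells disagree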;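 note: raw slope of fluorescence over initial fluorescence between 10 and 20 s after thallium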
KCC2 secondary2: KCC2 (human) modulation, second secondary assay; shares compounds with Cl transport mod; HEK293-KCC2, thallium flux FluoZin2 fluorescence; actives lie on both sides; F/F0 rise rate, 10–20 s post-thallium; normalized thallium flux at 10 µM; 23% of 3,700 active; AID 1715;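 active = thallium flux slope more than 3 SD above or below the plate's solvent-only control mean, mostly below; inconclusive = the two repeat wells disagreed; inactive = no significant shift from solvent-only controls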;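 note: raw slope with 0.1% DMSO as baseline and bumetanide as block control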
HEK counter1: counter-screen for KCC2 modulators: effect in parental HEK293 cells; thallium flux FluoZin2, ouabain; baseline-ratio fluorescence slope, 10–20 s after thallium; 46% of 3,700 active; shares compounds with Cl transport mod; thallium flux rate (normalised fluorescence) at 10 µM;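 active = thallium flux rate significantly above the same plate's solvent-only control wells, beyond their mean plus 3 SD; inconclusive = the two replicate wells gave conflicting results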
KCC2 ouabain: confirmation of human KCC2 modulators with ouabain. AID 1717. raw Tl+ flux slope (below DMSO = inhibition, above = activation) at 10 µM. 48% of 3,700 active. shares compounds with Cl transport mod. HEK293-KCC2, thallium flux FluoZin2 fluorescence; bidirectional: low = inhibitor, high = activator;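 active = thallium flux slope beyond 3 SD from same-plate DMSO control mean in most replicates, usually higher, sometimes lower; inconclusive = repeat tests gave conflicting results; inactive = no significant difference from controls in most replicates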;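 note: slope of initial-normalized fluorescence between seconds 10 and 20 after thallium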
HEK293 Tl flux2: acts in parental HEK cells, second KCC2 counter-screen; 33% of 3,700 active; HEK293 parental, thallium flux FluoZin-2 fluorescence slope; shares compounds with Cl transport mod; thallium flux slope at 10 µM;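 active = thallium flux slope above the same plate's solvent-control mean plus 3 SD in both duplicate wells; inconclusive = duplicate wells that disagreed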;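 note: run without ouabain in cells lacking the KCC2 cotransporter; slope of fluorescence scaled to its starting value between 10 and 20 s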
An asterisk follows results filed as active; ? = inconclusive; . = no result given.

SMILES	Rad51 HR inh	PKD1 inh	ROMK mod	Cl transport mod	KCC2 secondary	KCC2 bumet counter	KCC2 secondary2	HEK counter1	KCC2 ouabain	HEK293 Tl flux2
S=c1[nH]nc(CSCCOc2ccc(Cl)cc2Cl)o1	-9	.	.	162*	0.0076	0.056*	?	0.033*	0.056*	0.0098
O=C(Nc1nc(COc2ccccc2)cs1)c1ccccc1F	.	5	0.15	-3.6	.	.	.	.	.	.
CC1CCN(CCNC(=S)Nc2ccc(Cl)cc2)CC1	.	-2	-1.3	1.5	.	.	.	.	.	.
CCn1c(SCc2nc(-c3ccccc3)no2)nnc1-c1cccs1	-5	2	-0.087	.	0.0084	0.0045	0.031	0.007	0.016*	?
CN(C)CC(CCCCC(CN(C)C)C(=O)c1ccccc1)C(=O)c1ccccc1 (stereo not drawn)	19	.	.	-0.017	.	.	.	.	.	.
Cc1ccc(/C=C2\NC(=S)NC2=O)cc1[N+](=O)[O-]	3	3	-1.9	3*	0.015	0.0041	0.03	0.007	0.018	0.0087
O=C(CCS(=O)(=O)Cc1ccc(Cl)cc1)NCCc1ccccc1	33	0	-0.4	-1.5	.	.	.	.	.	.
NNC(=O)c1oc2ccccc2c1-n1cccc1	-2	0	-0.0094	-0.22	.	.	.	.	.	.
CN1CCN(S(=O)(=O)c2cccc(C(=O)NCc3ccccc3Cl)c2)CC1	14	-8	-0.2	0.017	.	.	.	.	.	.
Cc1cc(Sc2nc(N)ncc2[N+](=O)[O-])ncn1	2	-2	0.014	0.1	.	.	.	.	.	.
N#Cc1sc(C(N)=O)c(-c2ccccc2)c1-c1ccccc1	3	.	.	5.1*	0.0073	0.0042	0.029	0.0074	0.018	0.01
CCOCCCNC(=O)c1cc(C)nn1-c1ccccc1	10	0	.	0.77	.	.	.	.	.	.
CCn1c(-c2sc(-c3ccccc3)nc2C)n[nH]c1=S	3	-1	0.38	3.9*	0.0062	0.013*	0.035	0.014*	?	0.017*
C=C1c2ccccc2NC(=S)N1Cc1ccc2c(c1)OCO2	-1	-2	-0.15	9.9*	0.0069	0.02*	0.032	0.021*	0.034*	0.017*
CCN(CCCn1c(=S)[nH]c2ccc(N3CCOCC3)cc2c1=O)c1ccccc1	-4	4	0.5	4.9*	0.012*	0.017*	0.03	0.0095*	0.052*	0.011*
C=C(C)CNC(=S)N/N=C/c1ccc([N+](=O)[O-])cc1	-4	-1	-0.24	1.5	.	.	.	.	.	.
CC(C)=CCN1CCN(Cc2ccc(Sc3nncn3C)o2)CC1CCO (stereo not drawn)	2	-9	0.57	0.51	.	.	.	.	.	.
N#Cc1nc(Cc2cccc3ccccc23)oc1N1CCN(c2ccccc2)CC1	-3	4	-1.6	.	.	.	.	.	.	.
CS(=O)(=O)N(CCc1ccccc1)CC(=O)N1CCN(Cc2ccccc2)CC1	3	4	-0.72	-3.2*	0.0063	0.0053	0.033	0.0038	?	0.011
C/C(=N\NC(=S)NCc1ccccc1)c1cccs1	-5	-1	0.05	16*	0.0077	0.041*	0.049*	0.04*	0.042*	0.04*
O=C(COC(=O)c1ccc[n+]([O-])c1)Nc1c(Br)cc([N+](=O)[O-])cc1Br	0	3	-0.26	-0.73	.	.	.	.	.	.
Cc1cc(/N=C/C=C2\N(C)c3ccccc3C2(C)C)n(CCC#N)n1	1	-4	0.097	-3.6*	0.0078	0.0051	0.03	0.0056*	?	0.0096
Oc1ccc(-c2n[nH]c(=S)n2Cc2ccccc2)cc1	3	13	-0.24	0.44	.	.	.	.	.	.
